One block for each molecule: values may come before it.
What was measured:
Assay type in all cases: biochemical
[1] = molecular target: T1, M4RA (MLL4SET-RBBP5AS-ABM-ASH2LSPRY) (Homo sapiens, UniProt O14686); test: Continuous enzyme-coupled methylation assay, M4RA
[2] = molecular target: T2, M3RA (MLL3SET-RBBP5AS-ABM-ASH2LSPRY) (Homo sapiens, UniProt Q8NEZ4); test: Continuous enzyme-coupled methylation assay, M3RA
[3] = molecular target: T2, M3RA (MLL3SET-RBBP5AS-ABM-ASH2LSPRY); test: Mass-spectrometry-based
How it was run: (§1)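 Enzyme (E. coli-expressed SET–RBBP5–ASH2L ternary complex) was preincubated 15 min with 0, 50 or 100 μM AdoHcy. […] Samples taken every 30 s were quenched with TFA (0.5% final) and chilled to 4 °C. Monomethylated peptide was measured by MALDI-TOF in a CHCA matrix. Data were analysed by Lineweaver–Burk plots and nonlinear fits to competitive, noncompetitive and uncompetitive models, choosing the best coefficient of determination and lowest error.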

[4] = molecular target: T1, M4RA (MLL4SET-RBBP5AS-ABM-ASH2LSPRY); test: Mass-spectrometry-based
How it was run: as §1

[5] = substrate: C[S+](CC[C@H](N)C(=O)[O-])C[C@H]1O[C@@H](n2cnc3c(N)ncnc32)[C@H](O)[C@@H]1O; test: Continuous enzyme-coupled methylation assay, M4RA; details: other: H3P20 fixed at 1600 μM; pH 8.0; 30.0 °C
[6] = substrate: C[S+](CC[C@H](N)C(=O)[O-])C[C@H]1O[C@@H](n2cnc3c(N)ncnc32)[C@H](O)[C@@H]1O; test: Continuous enzyme-coupled methylation assay, M3RA; details: other: H3P20 fixed at 1600 μM; pH 8.0; 30.0 °C
[7] = varied substrate AdoMet, H3P20 constant 400 μM
[8] = varied substrate H3P20, AdoMet constant 200 μM
[9] = Ki, varied AdoMet, global fit to Competitive model (Model Fit: Competitive)

T2 sequence (Q15291 330-360 partner limits assumed, one chain of several): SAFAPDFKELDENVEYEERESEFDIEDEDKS
T2 sequence (Q9UBL3 380-599 partner limits assumed, one chain of several): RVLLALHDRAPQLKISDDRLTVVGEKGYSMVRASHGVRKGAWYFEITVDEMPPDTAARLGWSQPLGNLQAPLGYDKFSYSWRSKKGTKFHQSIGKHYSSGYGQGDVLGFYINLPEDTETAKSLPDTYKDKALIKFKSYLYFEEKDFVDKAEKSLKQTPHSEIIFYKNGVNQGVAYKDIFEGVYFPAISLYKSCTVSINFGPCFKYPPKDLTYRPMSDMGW
T1 sequence (Q15291 330-360 partner limits assumed, one chain of several): as the sequence (Q15291 330-360 partner limits assumed, one chain of several) above
T1 sequence (Q9UBL3 380-599 partner limits assumed, one chain of several): as the sequence (Q9UBL3 380-599 partner limits assumed, one chain of several) above

Molecule: M4RA: ternary complex of MLL4 SET domain, RBBP5AS-ABM and ASH2LSPRY
- kcat ([1]; from secondary plots): 0.108 ± 0.00533 s⁻¹

- Inhibition pattern [2, 7]: Competitive
- Inhibition pattern [2, 8]: Noncompetitive
- Inhibition pattern [1, 7]: Competitive
- Inhibition pattern [1, 8]: Noncompetitive
Molecule: Nc1ncnc2c1ncn2[C@@H]1O[C@H](C[C@@H](N)CC[C@H](N)C(=O)O)[C@@H](O)[C@H]1O [Sinefungin]

- Ki [3, 9]: 4.19 µM
- Inhibition pattern [3, 7]: Competitive
- Inhibition pattern [3, 8]: Noncompetitive
- Ki [4, 9]: 11.2 µM
- Inhibition pattern [4, 7]: Competitive
- Inhibition pattern [4, 8]: Noncompetitive
Molecule: Nc1ncnc2c1ncn2[C@@H]1O[C@H](CSCC[C@H](N)C(=O)O)[C@@H](O)[C@H]1O [AdoHcy, S-adenosylhomocysteine]

- Kd [2]: 4.29 ± 0.44 µM
- KBA ([2]; from secondary plots, Michaelis constant for formation of EAB from A to EB): 27.23 ± 3.05 µM
- Kd [1]: 10.3 ± 0.46 µM
Molecule: C[S+](CC[C@H](N)C(=O)[O-])C[C@H]1O[C@@H](n2cnc3c(N)ncnc32)[C@H](O)[C@@H]1O (stereo partly shown) [AdoMet, S-adenosylmethionine]

Molecule: M3RA: ternary complex of MLL3 SET domain, RBBP5AS-ABM and ASH2LSPRY
- kcat ([2]; from secondary plots): 0.108 ± 0.00783 s⁻¹

B1: M4RA (MLL4SET-RBBP5AS-ABM-ASH2LSPRY) (Homo sapiens) (protein)
chain: NNVYLARSRIQGLGLYAAKDLEKHTMVIEYIGTIIRNEVANRREKIYEEQNRGIYMFRINNEHVIDATLTGGPARYINHSCAPNCVAEVVTFDKEDKIIIISSRRIPKGEELTYDYQ
- Km [5]: 6.9 ± 0.4 µM
- kcat [5]: 0.08 ± 0.0017 s⁻¹

B2: M3RA (MLL3SET-RBBP5AS-ABM-ASH2LSPRY) (Homo sapiens) (protein)
chain: SNVYLARSRIQGLGLYAARDIEKHTMVIEYIGTIIRNEVANRKEKLYESQNRGVYMFRMDNDHVIDATLTGGPARYINHSCAPNCVAEVVTFERGHKIIISSSRRIQKGEELCYDYK
- Km [6]: 20.0 ± 1.5 µM
- kcat [6]: 0.0833 ± 0.0017 s⁻¹
